Assay results collected from several papers.
Oprm1: Mu-type opioid receptor (Oprm1, Rattus norvegicus, UniProt P33535)

Cn1cc(-c2cccc(N3CCc4c(sc5c4CC(C)(C)C5)C3=O)c2CO)cc(Nc2ccncn2)c1=O  inhibition (Phosphatidylinositol 4-kinase alpha (PI4KA, Homo sapiens, UniProt P42356); enzyme activity, inhibitor; 1 µM): -5%
OC[C@H]1CNCCN1C[C@@H]1CCCN1C[C@H](CC1CCCCC1)N1CCN(CCC23CC4CC(CC(C4)C2)C3)[C@H](Cc2ccc(O)cc2)C1  remaining binding (Oprm1; ligand displacement, radioligand; 0.5 µM, 1 h, pH 7.5, cell membranes): 108%
CC(C)(C)c1nc2c(s1)c1nc(N)ncc1c1ccc(NS(=O)(=O)c3c(F)cccc3F)c(F)c12  remaining activity (Tau-tubulin kinase 1 (TTBK1, Homo sapiens, UniProt Q5TCY1); enzyme activity, inhibitor, radiometric; 1 µM): 79%
C[C@@H](O)[C@@H]1CN([C@H](Cc2ccc3ccccc3c2)CN2CCC[C@H]2CN2CCNC[C@@H]2Cc2ccc3ccccc3c2)CCN1CCc1ccc(Cl)c(Cl)c1  remaining binding (Oprm1; ligand displacement, radioligand; 0.5 µM, 1 h, pH 7.5, cell membranes): 109%
O=C(c1cc(O)c(O)c([N+](=O)[O-])c1)c1ccccc1F  koff (Transthyretin (TTR, Homo sapiens, UniProt P02766); binding, SPR): 0.132 s⁻¹
Cn1cc(-c2cc(F)cc(N3CCn4c(cc5c4CCCC5)C3=O)c2CO)cc(Nc2ccc(N3CCN(C4COC4)CC3)cn2)c1=O  inhibition (Phosphatidylinositol 4,5-bisphosphate 3-kinase catalytic subunit delta isoform (PIK3CD, Homo sapiens, UniProt O00329); enzyme activity, inhibitor; 0.1 µM): -1%
C[C@@H](O)[C@@H]1CN([C@H](Cc2ccc3ccccc3c2)CN2CCC[C@H]2CN2CCNC[C@@H]2Cc2ccc3ccccc3c2)CCN1CCC12CC3CC(CC(C3)C1)C2  remaining binding (Oprm1; ligand displacement, radioligand; 0.5 µM, 1 h, pH 7.5, cell membranes): 107%
COc1ncccc1-c1cnn2ccc(N3CCN(C(=O)OC(C)C)CC3)nc12  remaining binding (Casein kinase II subunit alpha (CSNK2A1, Homo sapiens, UniProt P68400); binding, competition with immobilised ligand; 1 µM): 79%
CC[C@@H](C)[C@@H]1CN([C@H](Cc2ccc3ccccc3c2)CN2CCC[C@H]2CN2CCNC[C@@H]2CO)CCN1CCc1ccc(Cl)c(Cl)c1  remaining binding (Oprm1; ligand displacement, radioligand; 0.5 µM, 1 h, pH 7.5, cell membranes): 98.4%
CCN(CC)CCCC[C@H](NC(=O)[C@H](CC(C)C)NC(=O)[C@H](C)NC(=O)[C@H](Cc1ccccc1)NC(=O)c1ccc(C(C)(C)C)cc1)C(=O)N[C@@H](CO)C(=O)OC  remaining binding (5-hydroxytryptamine receptor 5A (HTR5A, Homo sapiens, UniProt P47898); ligand displacement, radioligand; 10 µM): 93.1%
Oc1ccc(C[C@@H]2CN([C@H](Cc3ccc4ccccc4c3)CN3CCC[C@H]3CN3CCNC[C@@H]3Cc3ccc4ccccc4c3)CCN2CCC23CC4CC(CC(C4)C2)C3)cc1  remaining binding (Oprm1; ligand displacement, radioligand; 0.5 µM, 1 h, pH 7.5, cell membranes): 112%
C#Cc1n[nH]c2c(-c3cn(C(C)c4ccccn4)c(=O)[nH]c3=O)cc(F)cc12 (stereo not drawn)  inhibition (Myosin light chain kinase, smooth muscle (MYLK, Homo sapiens, UniProt Q15746); enzyme activity, inhibitor; 1 µM): 4%
COc1cc(Cl)c(C(=O)N[C@@H](CN[C@H]2CC[C@@H](N)CC2)Cc2ccc(C#N)cc2)cc1-c1ccc(CN[C@H](C)c2ccc(C)cc2)o1  remaining activity (Serine/threonine-protein kinase Nek11 (NEK11, Homo sapiens, UniProt Q8NG66); enzyme activity, inhibitor; 1 µM): 107%
Cc1nn(C)cc1-c1nc2c(N3CCN(Cc4ccc(Cl)cc4)CC3)c(Cl)cnc2[nH]1  remaining binding (Mast/stem cell growth factor receptor Kit (KIT, Homo sapiens, UniProt P10721, D816H); binding, competition with immobilised ligand; 1 µM): 71%
Nc1ncc(-c2nc(N3CCOCC3)nc(N3CCOCC3)n2)c(C(F)F)n1  remaining binding (Mast/stem cell growth factor receptor Kit (KIT, Homo sapiens, UniProt P10721, A829P); binding, competition with immobilised ligand; 10 µM): 80%
